According to ChEMBL document CHEMBL4765342, “Substituted benzothiophene and benzofuran derivatives as a novel class of bone morphogenetic Protein-2 upregulators: Synthesis, anti-osteoporosis efficacies in ovariectomized rats and a zebrafish model, and ADME properties” (Eur J Med Chem, 2020):
The source made the active and inactive calls. The calls are words filed in the database; no cut-off is given here.

How the values were obtained:
[1] = Toxicity in Kunming mouse assessed as organism death administered orally for 3 days and observed for 17 days starting from drug administration; conditions: in vivo, po, 408 h, time 17 day
[2] = Solubility in PBS buffer at pH 7.4 assessed as precipitation of compound at 10000 nM; assay type: physicochemical; conditions: pH 7.4, 10 µM
[3] = Solubility in PBS buffer at pH 7.4 assessed as precipitation of compound at 5000 nM; assay type: physicochemical; conditions: pH 7.4, 5 µM
[4] = Solubility in PBS buffer at pH 7.4 assessed as precipitation of compound at 2500 nM; assay type: physicochemical; conditions: pH 7.4, 2.5 µM
[5] = Solubility in PBS buffer at pH 7.4 assessed as precipitation of compound at 1250 nM; assay type: physicochemical; conditions: pH 7.4, 1.25 µM
[6] = Solubility in PBS buffer at pH 7.4 assessed as precipitation of compound at 625 nM; assay type: physicochemical; conditions: pH 7.4, 0.625 µM
[7] = Solubility in PBS buffer at pH 7.4 assessed as precipitation of compound at 312.5 nM; assay type: physicochemical; conditions: pH 7.4, 0.3125 µM
[8] = Solubility in PBS buffer at pH 7.4 assessed as precipitation of compound at 156.25 nM; assay type: physicochemical; conditions: pH 7.4, 0.15625 µM
Rattus norvegicus [9] = test: Antiosteoporotic activity in Sprague-Dawley rat model of OVX-induced bone loss assessed as increase in trabecular bone volume at 30 mg/kg, ig administered for 3 months with 1 day break after 6 consecutive days administration; assay type: functional, organism-based
Procedure, shortened: (§1)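 Female SD rats given bilateral ovariectomy (sham: fat tissue removed instead), adapted 1 week beforehand; dosing began on postoperative day 10, n = 10 per group. Test drugs as 3 mg/mL suspension by gavage; raloxifene hydrochloride at 0.5 mg/mL. Controls got water. Tetracycline 30 mg/kg ip 16 and 3 days before euthanasia. Tibia stained sections give trabecular morphology and TBV%. BMD of L4-6 measured by densitometry under pentobarbital 45 mg/kg anaesthesia. Reported as mean ± SD.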

Rattus norvegicus [10] = test: Antiosteoporotic activity in Sprague-Dawley rat model of OVX-induced bone loss assessed as increase in trabecular bone mineral density at 30 mg/kg, ig administered for 3 months with 1 day break after 6 consecutive days administration; assay type: functional, organism-based; procedure, shortened: as §1
[11] = Apparent permeability across apical to basolateral side in human Caco-2 cells at 10 uM incubated for 2 hrs LC-MS/MS analysis; assay type: ADME, cell-based; conditions: for Papp A→B at 2 h, 10 µM: Caco-2
Procedure, shortened: (§2)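 Caco-2 monolayers, apical to basolateral direction. Plates preincubated 30 min at 37 °C, then exposed to 10 µM compound for 2 h at 37 °C without shaking. Donor and receiver samples were quenched, centrifuged and measured by LC/MS/MS, in duplicate. Papp calculated from receiver concentration, area and time. Monolayer integrity checked by TEER and by Lucifer yellow leakage (30 min, 37 °C, ex 485/em 530 nm).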

[12] = Permeability across apical to basolateral side in human Caco-2 cells assessed as transepithelial electrical resistance at 10 uM incubated for 2 hrs LC-MS/MS analysis; assay type: ADME, cell-based; conditions: caco-2, 2 h; procedure, shortened: as §2
[13] = Permeability across apical to basolateral side in human Caco-2 cells assessed as […] yellow leakage at 10 uM incubated for 2 hrs LC-MS/MS analysis; assay type: ADME, cell-based; conditions: caco-2, 2 h; procedure, shortened: as §2
in vitro [14] = conditions: human
in vitro [15] = conditions: human; remark: listed apart in the source
Rattus norvegicus [16] = test: Antiosteoporotic activity in Sprague-Dawley rat model of OVX-induced bone loss assessed as increase in number of trabeculae at 30 mg/kg, ig administered for 3 months with 1 day break after 6 consecutive days administration; assay type: functional, organism-based; procedure, shortened: as §1
Rattus norvegicus [17] = test: Antiosteoporotic activity in Sprague-Dawley rat model of OVX-induced bone loss assessed as increase in thickness of trabeculae at 30 mg/kg, ig administered for 3 months with 1 day break after 6 consecutive days administration; assay type: functional, organism-based; procedure, shortened: as §1
Rattus norvegicus [18] = test: Antiosteoporotic activity in Sprague-Dawley rat model of OVX-induced bone loss assessed as narrowed gap between trabeculae at 30 mg/kg, ig administered for 3 months with 1 day break after 6 consecutive days administration; assay type: functional, organism-based; procedure, shortened: as §1

Row | SMILES | solubility [2] | solubility [3] | solubility [4] | solubility [5] | solubility [6] | solubility [7] | solubility [8] | also measured
1 | COc1ccc2cc(C(=O)OCCN(C)C)oc2c1.CS(=O)(=O)O | – | – | – | – | – | – | – | LD50 [1]: > 500 mg/kg/day
2 | COc1ccc2cc(C(=O)OCCCN(C)C)oc2c1 | Insoluble | Soluble | Soluble | Soluble | Soluble | Soluble | Soluble | –
3 | CS(=O)(=O)O.O=C(OCCN1CCOCC1)c1cc2cc3c(cc2s1)OCO3 | – | – | – | – | – | – | – | LD50 [1]: > 500 mg/kg/day
4 | COc1ccc2cc(C(=O)OCCCN(C)C)sc2c1 [listing 1 of 2 here] | – | – | – | – | – | – | – | Activity (Rattus norvegicus [9]): Active; Activity (Rattus norvegicus [10]): Active
5 | CN(C)CCOC(=O)c1cc2cc3c(cc2s1)OCO3 | Insoluble | Insoluble | Insoluble | Soluble | Soluble | Soluble | Soluble | –
6 | COCCc1ccc(OCC(O)CNC(C)C)cc1 (stereo unspecified) [METOPROLOL] | – | – | – | – | – | – | – | Papp A→B at 2 h, 10 µM [11]: 32.6 ×10⁻⁶ cm/s; Activity [12]: 326 Ω·cm²; Activity [13]: 0.154%; half-life at 0.5 h, 100 µM (in vitro [14]; microsomes): 159 min; microsomal CLint at 0.5 h, 100 µM (in vitro [15]; liver microsomes): 4.35 µL/min/mg
7 | COc1ccc2cc(C(=O)OCCN(C)C)oc2c1 [listing 1 of 2 here] | – | – | – | – | – | – | – | Activity (Rattus norvegicus [16]): Active; Activity (Rattus norvegicus [17]): Active; Activity (Rattus norvegicus [18]): Active; Activity (Rattus norvegicus [9]): Active; Activity (Rattus norvegicus [10]): Active
8 | COc1ccc2cc(C(=O)OCCCN(C)C)sc2c1 [listing 2 of 2 here] | Insoluble | Insoluble | Insoluble | Insoluble | Soluble | Soluble | Soluble | –
9 | CCCCOC(=O)c1cc2ccc(OC)cc2s1 | Insoluble | Insoluble | Insoluble | Insoluble | Insoluble | Soluble | Soluble | –
10 | COc1ccc2cc(C(=O)NCCN(C)C)oc2c1 | Insoluble | Insoluble | Soluble | Soluble | Soluble | Soluble | Soluble | –
11 | O=C(OCCN1CCOCC1)c1cc2cc3c(cc2s1)OCO3 [listing 1 of 2 here] | – | – | – | – | – | – | – | Activity (Rattus norvegicus [9]): Active; Activity (Rattus norvegicus [10]): Active
12 | O=C(O)Cc1ccccc1Nc1c(Cl)cccc1Cl [DICLOFENAC] | – | – | – | – | – | – | – | microsomal CLint at 0.5 h, 100 µM (in vitro [15]; microsomes): 197 µL/min/mg
13 | COc1ccc2cc(C(=O)OCCP(=O)([O-])[O-])oc2c1.[Na+].[Na+] | – | – | – | – | – | – | – | LD50 [1]: > 500 mg/kg/day
14 | O=C(OCCN1CCOCC1)c1cc2cc3c(cc2s1)OCO3 [listing 2 of 2 here] | Insoluble | Insoluble | Insoluble | Soluble | Soluble | Soluble | Soluble | –
15 | CCOc1ccc(NC(C)=O)cc1 [PHENACETIN] | – | – | – | – | – | – | – | half-life at 0.5 h, 100 µM (in vitro [14]; microsomes): 26.5 min; microsomal CLint at 0.5 h, 100 µM (in vitro [15]; liver microsomes): 26.2 µL/min/mg
16 | CN(C)CCCOc1nn(Cc2ccccc2)c2ccccc12 [BENZYDAMINE] | – | – | – | – | – | – | – | half-life at 0.5 h, 100 µM (in vitro [14]; microsomes): 43.1 min; microsomal CLint at 0.5 h, 100 µM (in vitro [15]; microsomes): 16.1 µL/min/mg
17 | COc1ccc2cc(C(=O)OCCN3CCOCC3)oc2c1 | Insoluble | Soluble | Soluble | Soluble | Soluble | Soluble | Soluble | –
18 | CN/C(=N/CCSCc1nc[nH]c1C)NC#N [CIMETIDINE] | – | – | – | – | – | – | – | Papp A→B at 2 h, 10 µM [11]: 0.679 ×10⁻⁶ cm/s; Activity [12]: 318 Ω·cm²; Activity [13]: 0.134%
19 | CC[C@H]1OC(=O)[C@H](C)[C@@H](O[C@H]2C[C@@](C)(OC)[C@@H](O)[C@H](C)O2)[C@H](C)[C@@H](O[C@@H]2O[C@H](C)C[C@H](N(C)C)[C@H]2O)[C@](C)(O)C[C@@H](C)C(=O)[C@H](C)[C@@H](O)[C@]1(C)O [ERYTHROMYCIN] | – | – | – | – | – | – | – | Papp ([11]; caco-2, 2 h, 10 µM): 0.0324 10^-6 cm/s; Activity [12]: 396 Ω·cm²; Activity [13]: 0.137%
20 | COc1ccc2cc(C(=O)N(C)CCN(C)C)oc2c1 | Insoluble | Insoluble | Soluble | Soluble | Soluble | Soluble | Soluble | –
21 | COc1ccc2cc(C(=O)OCP(=O)(O)O)oc2c1 | Insoluble | Soluble | Soluble | Soluble | Soluble | Soluble | Soluble | –
22 | COc1ccc2cc(C(=O)OCCP(=O)(O)O)oc2c1 [listing 1 of 2 here] | Soluble | Soluble | Soluble | Soluble | Soluble | Soluble | Soluble | –
23 | COc1ccc2cc(C(=O)OCCP(=O)(O)O)oc2c1 [listing 2 of 2 here] | – | – | – | – | – | – | – | Activity (Rattus norvegicus [9]): Active; Activity (Rattus norvegicus [10]): Active
24 | CN(C)CCCOC(=O)c1cc2cc3c(cc2s1)OCO3 | Insoluble | Insoluble | Insoluble | Insoluble | Soluble | Soluble | Soluble | –
25 | CN(C)CCNC(=O)c1cc2cc3c(cc2s1)OCO3 | Insoluble | Insoluble | Insoluble | Insoluble | Soluble | Soluble | Soluble | –
26 | COc1ccc2cc(C(=O)OCCCN(C)C)sc2c1.CS(=O)(=O)O | – | – | – | – | – | – | – | LD50 [1]: > 500 mg/kg/day
27 | COc1ccc2cc(C(=O)OCCN(C)C)oc2c1 [listing 2 of 2 here] | Insoluble | Soluble | Soluble | Soluble | Soluble | Soluble | Soluble | –
28 | CCOC(=O)c1cc2ccc(OC)cc2s1 | Insoluble | Insoluble | Insoluble | Insoluble | Insoluble | Insoluble | Insoluble | –
29 | CC(=O)c1cc2ccccc2s1 | – | – | – | – | – | – | – | Activity (Rattus norvegicus [16]): Active; Activity (Rattus norvegicus [17]): Active; Activity (Rattus norvegicus [18]): Active; Activity (Rattus norvegicus [9]): Active; Activity (Rattus norvegicus [10]): Active; Papp A→B at 2 h, 10 µM [11]: 22.1 ×10⁻⁶ cm/s; Activity [12]: 351 Ω·cm²; Activity [13]: 0.179%; half-life at 0.5 h, 100 µM (in vitro [14]; liver microsomes): 1.25 min; microsomal CLint at 0.5 h, 100 µM (in vitro [15]; liver microsomes): > 300 µL/min/mg
30 | CCOC(=O)c1cc2cc3c(cc2s1)OCO3 | Insoluble | Insoluble | Insoluble | Insoluble | Insoluble | Insoluble | Soluble | –
